Assay results reported in paper PMC6253716 (Chemical Science, 2018).
pEC50, pIC50: −log10 of the molar value. Read-outs that look alike come from different tables or passages of the source.

How the values were obtained:
[1] = tested on: HCT116 KRAS mutant colorectal cells; assay: Cell proliferation assay; format: cell-based; conditions: Homo sapiens, HCT-116, 96 h, read-out: Anti-proliferative IC50 HCT116
Method in brief: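 Cells were kept in DMEM + 10% FBS at 37 °C, 5% CO2. 5 × 10^3 cells were seeded one day before treatment. Compound was given in 0.1% (v/v) DMSO for 96 h, then viability was read with Alamar Blue. IC50 came from a sigmoidal dose–response fit.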

pRSK in HCT116 cells = assay: Quantification of pRSK by MSD, HCT116; format: cell-based; conditions: for pIC50: Homo sapiens, read-out: Pharmacodynamic IC50 (pRSK)
Method in brief: (§1)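 Lysis was 20 min at RT. Lysate was captured 3 h at RT on anti-pRSK-coated MSD plates, detected with sulfo-tag anti-RSK antibody for 1 h, and read electrochemiluminescently. IC50 came from a sigmoidal dose–response fit.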

pRSK in A375 cells = assay: Quantification of pRSK by MSD, A375; format: cell-based; conditions: Homo sapiens, read-out: Pharmacodynamic IC50 (pRSK)
Method in brief: as §1

ERK1/2 [2] = assay: In-lysate ERK1/2 pull down in competition with SCH-TCO; format: binding; conditions: cell lysates
ERK1/2 [3] = assay: In-lysate ERK1/2 pull down in competition with TCO-GDC-2; format: binding; conditions: HCT116 lysates; for Target engagement EC50 with TCO-GDC-2 probe (in words): apparently exaggerated
ERK2 [4] = target: T1, ERK2 (Homo sapiens, UniProt P28482); assay: ERK2 bioassay; format: biochemical
ERK1 [5] = target: T2, ERK1 (Homo sapiens, UniProt P27361); assay: In-cell ERK1/2 pull down in competition with SCH-TCO, ERK1; format: cell-based
ERK2 [6] = target: T1, ERK2; assay: In-cell ERK1/2 pull down in competition with SCH-TCO, ERK2; format: cell-based
ERK1 [7] = target: T2, ERK1; assay: ITDR-CETSA in HCT116 cells, ERK1; format: cell-based
ERK2 [8] = target: T1, ERK2; assay: ITDR-CETSA in HCT116 cells, ERK2; format: cell-based
ERK1/2 [9] = assay: CETSA melting curves; format: cell-based; conditions: HCT116 cells and lysates; 10 μM inhibitor
Method in brief: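 HCT116 cells in McCoy's 5A at 3 × 10^6 cells per mL got DMSO or 10 μM inhibitor for 1 h at 37 °C. Lysate arm: TG lysis buffer lysate with 10 μM inhibitor for 15 min at RT. Samples were heated 3 min at 12 temperatures (37–70 °C) and lysed by 3 freeze–thaw cycles. Soluble fraction (20 000g, 20 min) was immunoblotted for total ERK1/2 and quantified by densitometry into melting curves.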

ERK1/2 [10] = conditions: published data for the untagged compound; cited from earlier work

T2 sequence (P27361 whole entry): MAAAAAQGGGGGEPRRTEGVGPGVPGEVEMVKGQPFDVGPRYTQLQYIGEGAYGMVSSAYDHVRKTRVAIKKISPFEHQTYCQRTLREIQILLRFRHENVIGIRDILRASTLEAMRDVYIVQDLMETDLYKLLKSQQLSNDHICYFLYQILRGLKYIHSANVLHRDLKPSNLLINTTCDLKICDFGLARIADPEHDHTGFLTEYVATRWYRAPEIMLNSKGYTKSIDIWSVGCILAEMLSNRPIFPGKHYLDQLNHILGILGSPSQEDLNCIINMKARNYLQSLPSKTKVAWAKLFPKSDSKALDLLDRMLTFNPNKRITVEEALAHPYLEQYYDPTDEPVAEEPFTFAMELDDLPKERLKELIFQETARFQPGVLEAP
T1 sequence (P28482 whole entry): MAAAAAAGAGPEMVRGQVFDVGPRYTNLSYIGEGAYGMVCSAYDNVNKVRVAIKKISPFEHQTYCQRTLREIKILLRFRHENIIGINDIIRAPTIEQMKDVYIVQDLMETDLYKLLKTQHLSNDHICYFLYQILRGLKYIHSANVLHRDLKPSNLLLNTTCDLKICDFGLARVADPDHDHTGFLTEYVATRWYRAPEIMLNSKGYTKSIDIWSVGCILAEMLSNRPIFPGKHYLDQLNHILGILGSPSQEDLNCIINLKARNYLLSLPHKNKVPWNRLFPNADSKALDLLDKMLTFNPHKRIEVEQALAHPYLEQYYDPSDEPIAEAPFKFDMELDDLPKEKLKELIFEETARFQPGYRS

Row | pIC50 [1] | pIC50 (pRSK in HCT116 cells; HCT-116, 2 h) | pIC50 (pRSK in HCT116 cells; HCT-116, 7 h) | pIC50 (pRSK in A375 cells; A-375, 2 h) | pIC50 (pRSK in A375 cells; A-375, 7 h) | Difference between EC50 in A375 and HCT116 lysates (ERK1/2 [2]) | Difference between EC50 in competition with TCO-GDC-2 as compared with SCH-TCO (ERK1/2 [3]) | Target engagement EC50 with TCO-GDC-2 probe (in words) (ERK1/2 [3]) | Bioassay % @ 0.003 μM (ERK2 [4]; at 0.003 μM) | pEC50 (ERK1 [5]) | pEC50 (ERK2 [6]) | pEC50 (ERK1 [7]) | pEC50 (ERK2 [8]) | pIC50 (pRSK in A375 cells; A-375, 4 h) | Difference between engagement of ERK1 and ERK2 (ERK2 [8]; ITDR-CETSA in HCT116 cells, higher affinity for ERK2) | Inhibition of ERK2 (in words) (ERK2 [4]) | pIC50 (ERK2 [4]; read-out: Bioassay IC50, geometric means) | Compound | Suppression of pRSK (pRSK in HCT116 cells; HCT116 cells) | Effect on CETSA melting curves of ERK1/2 relative to DMSO control (ERK1/2 [9]) | t1/2 (off-rate, published data) (ERK1/2 [10])
1 | 6.00 | 6.85 | 6.96 | 6.77 | 6.89 | 2-3 fold | ~2 fold | low nanomolar range |  |  |  |  |  |  |  |  |  | Cn1nccc1Nc1nccc(-c2ccn([C@H](CO)c3ccc(Cl)c(F)c3)c(=O)c2)n1 [GDC-0994] |  |  | 
2 | 6.32 |  |  |  |  |  | ~2 fold | low nanomolar range | 62% @ 0.003 μM (2) | 6.17 | 6.11 | 6.52 | 6.48 | 5.68 |  |  |  | Cn1nccc1Nc1nccc(-c2cc3c(s2)C(C)(C)N(CCN2CCOCC2)C3=O)n1 [LY3214996] | failed to show convincing suppression of pRSK | temperature shift in the melting curves | 
3 | 7.30 | 8.05 | 8.22 | 7.70 | 7.70 |  |  |  |  | 7.80 |  | 7.20 |  |  | 4 fold |  |  | O=C(Nc1ccc2[nH]nc(-c3ccncc3)c2c1)[C@@H]1CCN(CC(=O)N2CCN(c3ccc(-c4ncccn4)cc3)CC2)C1 [SCH772984] |  |  | 25 to 80 min
4 |  |  |  |  |  |  |  |  |  |  |  |  |  |  |  | does not appreciably inhibit ERK2 | 5.09 | Biotin-PEG4-tetrazine [Biotin-PEG4-Tz] |  |  | 
